Series [1] in a line: Drug uptake in human MCF7 cells at 1 to 10 uM after 24 hrs by HPLC-MS/MS analysis. Particulars: mcf7, 24 h, dose 1-10 µM; call rule not given here. Format: ADME, cell-based. An outline of the steps:
(§1)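 MCF7 cells received 1, 5 or 10uM of each isomer for 1h or 24h as stated. Intracellular isomer levels were quantified by UHPLC-MS/MS of lipid extracts from cell pellets. Data are means ± st dev of triplicates.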

Series [2] relates to MCF7. Nature of the series: Antiproliferative activity against human MCF7 cells assessed as growth inhibition after 24 hrs by MTT assay. Format: functional, cell-based. Particulars: MCF7, 24 h. A digest of the protocol: (§2)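 MCF7 (RPMI 1640 with 10% FBS, 2mM L-glutamine, 37°C, 5% CO2) harvested in exponential growth, then exposed to each B13 stereoisomer for the stated time. Viable cells were quantified by MTT and expressed as % of untreated control (means ± st dev, 5 replicates). IC50 values were derived per time point.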
In general terms: Formazan colour is commonly taken as a measure of viable cells.

Series [3] can be described thus: Drug metabolism in human MCF7 cells assessed as increase in C14-ceramide metabolite formation at 10 uM after 1 hr by UHPLC-MS/MS analysis. Format: ADME, cell-based. Particulars: mcf7, 1 h. An outline of the steps: (§3)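 After 1h of exposure to 10uM of each isomer, MCF7 pellets were extracted. Endogenous Cn-Cer and Cn-dhCer species were quantified by UHPLC-MS/MS as pmol/nmol lipid phosphate. Results are triplicate means ± st dev versus control.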

A short description of series [4]: Drug metabolism in human MCF7 cells assessed as ceramidase mediated C16 metabolite formation after 24 hrs by UHPLC-MS/MS analysis. Format: ADME, cell-based. Conditions: mcf7, 24 h. A digest of the protocol: (§4)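 Cells were treated with 10uM of each isomer for 24h, then pellets were collected and lipids extracted. C16 and C24:1 analogs were quantified by UHPLC-MS/MS as pmol/nmol lipid phosphate, referenced against standards. Values are means ± st dev of triplicates from 3 separate experiments.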

The nature of series [5]: Drug uptake in human MCF7 cells at 1 to 10 uM after 1 hr by HPLC-MS/MS analysis. The class given is ADME, cell-based. Conditions: mcf7, 1 h, dose 1-10 µM. An outline of the steps: as §1
Series [6] can be described thus: Drug metabolism in human MCF7 cells assessed as increase in C16-ceramide metabolite formation at 10 uM after 1 hr by UHPLC-MS/MS analysis. Format: ADME, cell-based. Particulars: mcf7, 1 h. An outline of the steps:
as §3

In series [7] the test system is MCF7. The series can be described thus: Antiproliferative activity against human MCF7 cells assessed as growth inhibition after 72 hrs by MTT assay. The class given is functional, cell-based. Particulars: MCF7, 72 h. A digest of the protocol: as §2
Series [8] in a line: Drug metabolism in human MCF7 cells assessed as ceramidase mediated C24:1 metabolite formation after 24 hrs by UHPLC-MS/MS analysis. Format: ADME, cell-based. Conditions: mcf7, 24 h. A digest of the protocol: as §4
The nature of series [9]: Drug metabolism in human MCF7 cells assessed as reduction in elevation of C26-ceramide metabolite formation at 10 uM after 1 hr by UHPLC-MS/MS analysis. Format: ADME, cell-based. Particulars: mcf7, 1 h. A digest of the protocol:
as §3

A short description of series [10]: Drug metabolism in human MCF7 cells assessed as reduction in endogenous sphingosine level at 1 to 10 uM after 24 hrs by UHPLC-MS/MS analysis. Format: ADME, cell-based. Particulars: mcf7, 24 h, dose 1-10 µM. A digest of the protocol:
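Isomers were applied at 1, 5 and 10uM for 24h. Endogenous Sph was measured in extracted pellet lipids by UHPLC-MS/MS (pmol/nmol lipid phosphate); the Cer/Sph ratio was also calculated. Values are triplicate means ± st dev versus control.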

Series [11] is described as follows: Drug metabolism in human MCF7 cells assessed as ceramidase-mediated C16 metabolite formation at 1 to 10 uM after 24 hrs by UHPLC-MS/MS analysis. Format: ADME, cell-based. Particulars: mcf7, 24 h, dose 1-10 µM.
The test system of series [12] is MCF7. Nature of the series: Antiproliferative activity against human MCF7 cells assessed as growth inhibition after 48 hrs by MTT assay. Format: functional, cell-based. Conditions: MCF7, 48 h.
A short description of series [13]: Drug metabolism in human MCF7 cells assessed as increase in C26-dihydroceramide elevation at 10 uM after 1 hr by UHPLC-MS/MS analysis. The class given is ADME, cell-based. Conditions: mcf7, 1 h. A digest of the protocol:
as §3

Series [14] can be described thus: Drug metabolism in human MCF7 cells assessed as increase in C26:1-dihydroceramide elevation at 10 uM after 1 hr by UHPLC-MS/MS analysis. Format: ADME, cell-based. Conditions: mcf7, 1 h. A digest of the protocol: as §3
Series [15] is described as follows: Drug metabolism in human MCF7 cells assessed as increase in C24:1-dihydroceramide elevation at 10 uM after 1 hr by UHPLC-MS/MS analysis. Format: ADME, cell-based. Conditions: mcf7, 1 h. An outline of the steps:
as §3

A short description of series [16]: Drug metabolism in human MCF7 cells assessed as increase in C24-dihydroceramide elevation at 10 uM after 1 hr by UHPLC-MS/MS analysis. The class given is ADME, cell-based. Conditions: mcf7, 1 h. An outline of the steps:
as §3

Series [17] is described as follows: Drug metabolism in human MCF7 cells assessed as elevation of =<C18-ceramide metabolite at 10 uM after 24 hr by UHPLC-MS/MS analysis. Conditions: mcf7, 24 h. Format: ADME, cell-based. An outline of the steps: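 Each isomer was given at 10uM to MCF7 cells for 24h. Lipid extracts of the cell pellets were profiled by UHPLC-MS/MS for Cn-Cer species, normalized to lipid phosphate (pmol/nmol). Data are means ± st dev of triplicates, compared with vehicle control (p<0.05).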

The nature of series [18]: Drugmetabolism in human MCF7 cells assessed as formation of phosphorylated free sphingoid base at 1 to 10 uM after 24 hrs by UHPLC-MS/MS analysis. Particulars: mcf7, 24 h, dose 1-10 µM. Format: ADME, cell-based.

The term IC50 denotes the concentration that inhibits the measured activity by half. Regarding `CCCCCCCCCCCCCC(=O)N[C@H](CO)[C@H](O)c1ccc([N+](=O)[O-])cc1`, the Drug uptake result in series [1] and in series [5] was “Active” in each case. Also, the IC50 in series [2] was 42.3 µM; in series [7], 37 µM; in [12], 35.6 µM. Further, the Drug metabolism entry in series [3], in [4], in series [6], in series [8], in [9] and in series [10] was “Metabolite_Detected” in each case. In [11], the Drug metabolism entry is reported as “Metabolite_Detected”.

As to `CCCCCCCCCCCCCC(=O)N[C@@H](CO)[C@@H](O)c1ccc([N+](=O)[O-])cc1`, the Drug uptake result in [1] and in series [5] was “Active” in each case. The IC50 in series [2] was determined as 54.1 µM; in [7], 46.6 µM; in [12], 43.6 µM. The Drug metabolism result in series [4], in [8], in series [10] and in series [11] was “Metabolite_Detected” each time.

On to `CCCCCCCCCCCCCC(=O)N[C@@H](CO)[C@H](O)c1ccc([N+](=O)[O-])cc1`, for which the Drug uptake result in series [1] is given as “Not Active”; in series [5] it was “Active”. Also, the IC50 turned out to be 10.2 µM in series [2], 9.39 µM in series [7] and 8.08 µM in [12]. The Drug metabolism result in series [4], in series [13], in series [14], in series [15], in series [16] and in series [17] was “Metabolite_Detected” in each case. Moreover, the Drug metabolism entry in [8], in series [18] and in [11] was “Metabolite_Detected” throughout.

Consider `CCCCCCCCCCCCCC(=O)N[C@H](CO)[C@@H](O)c1ccc([N+](=O)[O-])cc1`, for which the Drug uptake entry in series [1] and in series [5] was “Active” throughout. In addition, the results for the IC50 in series [2], in [7] and in [12] were 18 µM, 13.5 µM and 13.1 µM, respectively. Besides, the Drug metabolism result in series [4], in [8], in series [10] and in series [11] was “Metabolite_Detected” throughout.

The values are drawn from ChEMBL document CHEMBL4715895, “Synthesis of erythro- B13 enantiomers and stereospecific action of full set of B13-isomers in MCF7 breast carcinoma cells: Cellular metabolism and effects on sphingolipids” (Bioorg Med Chem, 2021).
